Each structure is given as a SMILES string.

In the first data set the target is T1, 11-beta-hydroxylase (Cytochrome P450 11B1, mitochondrial) (Rattus norvegicus, UniProt P15393).
T1 sequence (P15393 whole entry): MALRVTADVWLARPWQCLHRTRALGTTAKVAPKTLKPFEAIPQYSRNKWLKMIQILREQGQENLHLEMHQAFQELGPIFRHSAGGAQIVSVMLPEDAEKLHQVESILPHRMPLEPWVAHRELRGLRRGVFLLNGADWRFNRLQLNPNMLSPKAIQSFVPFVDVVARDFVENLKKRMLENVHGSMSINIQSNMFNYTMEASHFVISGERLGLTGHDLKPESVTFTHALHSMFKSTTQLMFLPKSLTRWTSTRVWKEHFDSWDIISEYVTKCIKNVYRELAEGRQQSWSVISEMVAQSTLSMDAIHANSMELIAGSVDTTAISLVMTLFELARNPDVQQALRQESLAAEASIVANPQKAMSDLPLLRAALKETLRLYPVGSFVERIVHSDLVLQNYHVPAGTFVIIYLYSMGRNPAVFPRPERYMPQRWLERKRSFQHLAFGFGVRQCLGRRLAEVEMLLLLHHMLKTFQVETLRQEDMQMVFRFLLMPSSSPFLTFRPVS
The experiment in a line: Inhibition of rat adrenal 11-beta-hydroxylase at 10e-5 M. The settings on record: rat adrenal 11-beta-hydroxylase (adrenal enzyme preparation). The procedure, abridged: (§1)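 Washed adrenal mitochondria from three male Charles River rats, used within 30 min. Incubated at 37 °C, pH 7.4 (HEPES/sucrose/MgCl2/KH2PO4/malate) with 50 μM [14C]-11-deoxycorticosterone and test drug, 5-min preincubation then 10 min with mitochondria. Extracted into CH2Cl2. Substrate and corticosterone separated by silica TLC and counted by scintillation.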
As for `c1ccc(OCCn2ccnc2)cc1`, the inhibition (commonly how much of the control response was suppressed) at 0.0001 M was 72%.

The next data set has as its target T2, Cytochrome P450 11B1, mitochondrial (Rattus norvegicus, UniProt P15393).
T2 sequence (P15393 whole entry): T1 sequence (P15393 whole entry)
The experiment in a line: Inhibition of rat adrenal 11-beta-hydroxylase.
Conditions: not given
The procedure, abridged: as §1
Take `CC(C)c1[nH]c2ccccc2c1Cn1ccnc1`: the midpoint of inhibition, the IC50, lay at 2000 nM.
On to `NC(=O)c1ccc(OCCn2ccnc2)cc1`, for which the IC50 – broadly, the point on the concentration scale where inhibition reaches its midpoint – turned out to be 10000 nM.
On to `O=C(O)c1cccc(OCCn2ccnc2)c1`, for which the IC50 was > 100000 nM.
On to `O=C(O)COc1ccc(OCCn2ccnc2)cc1`, for which the IC50 is > 100000 nM.
Regarding `NC(=O)COc1ccc(OCCn2ccnc2)cc1`, the IC50 was > 100000 nM.
In the case of `O=C(O)c1ccc(OCCn2ccnc2)cc1` [DAZOXIBEN], the IC50 is > 100000 nM.

The target of another data set is T3, Thromboxane-A synthase (Homo sapiens, UniProt P24557).
T3 sequence (P24557 whole entry): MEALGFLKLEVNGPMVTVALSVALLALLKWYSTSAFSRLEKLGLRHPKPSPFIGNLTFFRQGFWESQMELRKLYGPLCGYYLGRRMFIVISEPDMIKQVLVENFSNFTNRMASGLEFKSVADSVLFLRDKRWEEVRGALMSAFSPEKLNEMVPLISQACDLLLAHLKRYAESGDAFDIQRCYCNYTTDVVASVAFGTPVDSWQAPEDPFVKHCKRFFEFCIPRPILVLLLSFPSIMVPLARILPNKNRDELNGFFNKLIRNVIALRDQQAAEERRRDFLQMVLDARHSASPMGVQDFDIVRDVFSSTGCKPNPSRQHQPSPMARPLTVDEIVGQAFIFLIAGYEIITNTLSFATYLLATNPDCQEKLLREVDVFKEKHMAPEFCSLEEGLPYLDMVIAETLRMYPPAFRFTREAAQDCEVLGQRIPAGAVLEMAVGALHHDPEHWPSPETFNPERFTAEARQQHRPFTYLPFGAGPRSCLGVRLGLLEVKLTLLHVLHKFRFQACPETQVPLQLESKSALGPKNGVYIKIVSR
The experiment in a line: Inhibitory activity against thromboxane A2 synthetase.
Conditions: not given
The procedure, abridged: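 Human platelet microsomes, cyclooxygenase inactivated with 30 μM indomethacin (30 min, 0 °C). Compound preincubated 2 min on ice, pH 7.8 phosphate. Then 1 min on ice with freshly made PGH2 (from 0.1 mM arachidonic acid and ram seminal vesicle microsomes). Stopped with EtOH. TxB2 measured by RIA in triplicate; dose-response curves over several concentrations.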
`N#Cc1cccc(OCCn2ccnc2)c1` displayed an IC50 of 3500 nM.
Same read-out and setting: to `CC(C)c1[nH]c2ccccc2c1Cn1ccnc1` belongs 15 nM; to `c1ccc(OCCn2ccnc2)cc1`, 660 nM.
For `O=C(O)Cc1ccccc1OCCn1ccnc1`, the half-inhibitory concentration (IC50) is > 10000 nM.
Compound `CN(C)C(=O)c1ccc(OCCn2ccnc2)cc1` registered an IC50 of 1100 nM.
Take `CNC(=O)c1ccc(OCCn2ccnc2)cc1`: half-maximal inhibition (IC50) was put at 860 nM.
For the compound `NC(=O)c1ccc(OCCn2ccnc2)cc1`, half-maximal inhibition (IC50) was put at 56 nM.
In turn, `CCOC(=O)c1ccc(OCCCn2ccnc2)cc1` showed an IC50 of 3000 nM.
For `O=C(O)Cc1ccc(OCCn2ccnc2)cc1`, half-maximal inhibition (IC50) required 32 nM.
Turning to `CCOC(=O)COc1ccc(OCCn2ccnc2)cc1`, inhibition was half-maximal at 610 nM (IC50).
On the same count and under the same terms, with `N#Cc1ccc(OCCn2ccnc2)cc1` the figure was 13000 nM; with `NC(=O)Nc1ccc(OCCn2ccnc2)cc1`, 840 nM; with `NC(=O)c1ccccc1OCCn1ccnc1`, 22000 nM.
As to `O=C(O)c1cccc(OCCn2ccnc2)c1`, it took 530 nM to reach half-maximal inhibition (IC50).
With `O=C(O)c1ccccc1OCCn1ccnc1`, the IC50 was > 10000 nM.
The same measure, in the same setting: with `c1cn(CCOc2ccc(-c3nnn[nH]3)cc2)cn1` the figure was 15 nM; with `Nc1ccc(OCCn2ccnc2)cc1`, > 50000 nM.
The compound `CC(=O)Nc1ccc(OCCn2ccnc2)cc1` came in with an IC50 of 4000 nM.
Take `O=C(O)c1ccc(OCCCn2ccnc2)cc1`: the IC50 was found to be 27 nM.
`CCOC(=O)c1ccccc1OCCn1ccnc1` showed an IC50 of 4400 nM.
Still for that read-out and setting: with `CCOC(=O)Cc1ccccc1OCCn1ccnc1` the figure was 2000 nM.
For `O=C(NC(=O)c1ccc(OCCn2ccnc2)cc1)c1ccccc1`, inhibition was half-maximal at 180 nM (IC50).
Turning to `O=C(O)COc1ccc(OCCn2ccnc2)cc1`, the IC50 was 95 nM.
Still for that read-out and setting: to `O=[N+]([O-])c1ccc(OCCn2ccnc2)cc1` belongs > 50000 nM; to `CCOC(=O)Cc1ccc(OCCn2ccnc2)cc1`, 2900 nM; to `NS(=O)(=O)c1ccc(OCCn2ccnc2)cc1`, > 50000 nM.
`NC(=O)Cc1ccc(OCCn2ccnc2)cc1` displayed an IC50 of 1800 nM.
As to `CC(=O)NC(=O)c1ccc(OCCn2ccnc2)cc1`, the IC50 was 630 nM.
With `NC(=O)COc1ccc(OCCn2ccnc2)cc1`, half-maximal inhibition (IC50) required 850 nM.
Same read-out and setting: to `c1c[nH]cn1` [IMIDAZOLE] belongs 670000 nM.
In the case of `COc1ccc2c(c1)c(CC(=O)O)c(C)n2C(=O)c1ccc(Cl)cc1` [INDOMETHACIN], the IC50 is > 100000 nM.

The values above are taken from ChEMBL document CHEMBL1122814, “Selective thromboxane synthetase inhibitors. 1. 1-[(Aryloxy)alkyl]-1H-imidazoles” (J Med Chem, 1985).
